# Assay results published in PMC12533025 (Scientific Reports, 2025).
# Tests used:
# [1] = test system: male Wistar mice; assay: Warm-water tail-flick test; assay type: in vivo; details: for acute antinociceptive agonist effect, tail flick assay: up to 30 mg/kg dose; for percentage of maximum possible effect (% MPE), tail flick assay: compared with the KOP agonist Nalbuphine
# [2] = molecular target: T1, KOP (Mus musculus, UniProt P33534); assay: Radioligand competitive binding assay, KOP; details: KOP versus MOP binding
# [3] = test system: prolactin; assay: Prolactin ELISA assay; assay type: in vivo, mice; details: rat prolactin ELISA test; relative to normal level
# Outline: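 After dosing, blood is drawn by retro-orbital sinus bleed from isoflurane-anaesthetised mice and spun at 1000 g, 4 °C, 10 min. Plasma is diluted 1:20 and prolactin is measured by […] prolactin sandwich ELISA per kit protocol. Values are in ng/mL. Groups are compared with control by one-way ANOVA and Dunnett post-hoc test (p < 0.05).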
# [4] = molecular target: T1, KOP; assay: [35S]-GTPγS stimulated binding functional assay, KOP; assay type: biochemical; details: for agonism in the [35S]-GTPγS functional assay: KOP and MOP functional assay
# Outline: (§1)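 Membranes come from CHO cells expressing cloned mouse opioid receptors. Membrane protein (10 µg) is incubated with test compound (5µM), […] and 0.1nM [35S]-GTPγS in 50mM Tris, 3mM MgCl2, 0.2mM EDTA, pH 7.7, for 2 h at room temperature. Non-specific binding is defined with 20µM unlabelled GTPγS. Full-agonist references at 5µM are DAMGO (MOP) and salvinorin A (KOP).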
# [5] = molecular target: T2, MOP (Mus musculus, UniProt P42866); assay: Radioligand competitive binding assay, MOP; details: MOP over KOP
# [6] = molecular target: T2, MOP; assay: [35S]-GTPγS stimulated binding functional assay, MOP; assay type: biochemical
# Outline: as §1
# [7] = clinical trials; cited from earlier work
# [8] = cited from earlier work
# [9] = molecular target: KOP; details: [35S]GTP-γ-S assay; cited from earlier work
smiles,measurement,setting,value
"CC(C)[C@H](CN1CCc2ccccc2C1)NC(=O)Cc1c[nH]c2ccccc12 [(R)-10c, (R)-N-(1-(3,4-dihydroisoquinolin-2(1H)-yl)-3-methylbutan-2-yl)-2-(1H-indol-3-yl)acetamide]","acute antinociceptive agonist effect, tail flick assay",[1],failed to show any significant agonist effect
CC(C)Cc1ccc([C@@H](C)C(=O)NC(CN2CCc3ccccc3C2)C(C)C)cc1 (stereo partly drawn) [(R)-10d],KOP selectivity,[2],most selective
same,blood prolactin levels,[3],double
same,"percentage of maximum possible effect (% MPE), tail flick assay",[1],comparable to that of the KOP agonist Nalbuphine
"Cc1c(CC(=O)N[C@@H](CN2CCc3ccccc3C2)C(C)C)cccc1[N+](=O)[O-] [(R)-10m, (R)-N-(1-(3,4-dihydroisoquinolin-2(1H)-yl)-3-methylbutan-2-yl)-2-(2-methyl-3-nitrophenyl)acetamide]",EC50,[4],666 nM
same,MOP selectivity,[5],23 fold
same,blood prolactin levels,[3],double
same,latency in the tail-flick animal model,[1]; compared with positive control Nalbuphine,"comparable latency to the positive control, Nalbuphine"
same,"percentage of maximum possible effect (% MPE), tail flick assay",[1],comparable to that of the KOP agonist Nalbuphine
same,EC50,[6],94.5 nM
same,IC50,[6],94.5 nM
"CC(C)[C@@H](CN1CCc2ccccc2C1)NC(=O)c1cccc(-c2cccc(O)c2)c1 [(S)-10h, (S)-N-(1-(3,4-dihydroisoquinolin-2(1H)-yl)-3-methylbutan-2-yl)-3′-hydroxy-[1,1′-biphenyl]-3-carboxamide]",functional character at KOP/MOP,[4]; KOP and MOP,non-selective KOP/MOP antagonist
same,agonism in the [35S]-GTPγS functional assay,[4],failed to produce any agonism
same,"acute antinociceptive agonist effect, tail flick assay",[1],failed to show any significant agonist effect
"CC(C)[C@@H](CN1CCc2ccccc2C1)NC(=O)c1cccc(-c2cccc(C#N)c2)c1 [(S)-10i, (S)-3′-cyano-N-(1-(3,4-dihydroisoquinolin-2(1H)-yl)-3-methylbutan-2-yl)-[1,1′-biphenyl]-3-carboxamide]",agonism in the [35S]-GTPγS functional assay,[4],failed to produce any agonism
same,"acute antinociceptive agonist effect, tail flick assay",[1],failed to show any significant agonist effect
"CC(C)[C@@H](CN1CCc2ccccc2C1)NC(=O)c1cccc(-c2cccnc2)c1 [(S)-10j, (S)-N-(1-(3,4-dihydroisoquinolin-2(1H)-yl)-3-methylbutan-2-yl)-3-(pyridin-3-yl)benzamide]",blood prolactin levels,[3],double
same,"percentage of maximum possible effect (% MPE), tail flick assay",[1],comparable to that of the KOP agonist Nalbuphine
Cc1cc(C)cc([C@@H]2CCCN2Cc2ccc(Oc3ccc(C(N)=O)cc3F)cc2)c1 [Aticaprant],adverse effects (NSVT),[7],devoid of the NSVT effect
CC(C)[C@@H](CN1CC[C@@](C)(c2cccc(O)c2)[C@@H](C)C1)NC(=O)[C@H]1Cc2ccc(O)cc2CN1 [JDTic],blood–brain barrier penetration,[8],low blood–brain barrier penetration
same,adverse effects (NSVT),[7],non-sustained ventricular tachycardia (NSVT)
same,Ki,[9],0.006 nM
same,µ/ĸ ratio,[9],570
same,δ/ĸ ratio,[9],> 16600
